In ChEMBL document CHEMBL1275524, “Activities of antifungal agents against yeasts and filamentous fungi: assessment according to the methodology of the European Committee on Antimicrobial Susceptibility Testing” (2008):
≈ marks a conversion by molar mass, not a printed value.

Experiments:
Nakaseomyces glabratus [1] = assay: Antifungal activity against Candida glabrata; format: functional
In short: (§1)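 Broth microdilution in flat-bottom plates in RPMI 1640 with 2% glucose; inoculum 0.5 × 105 to 2.5 × 10^5 CFU/ml. MICs were read spectrophotometrically at 24 h. AMB endpoint: ≥90% growth reduction vs drug-free control well. Azole and CPF endpoint: 50% reduction in optical density. MFC was taken as the lowest concentration giving 99% killing.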

Absidia [2] = assay: Antifungal activity against Absidia species; format: functional
Sporothrix schenckii = assay: Antifungal activity against Sporothrix schenckii by EUCAST method; format: functional; conditions: read-out: MEC
In short: (§2)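 Broth microdilution following the EUCAST reference procedure for spore-forming moulds, in flat-bottom plates with RPMI 1640 plus 2% glucose. Inoculum was 2 × 10^5 to 5 × 10^5 CFU/ml. MICs were read visually at 24 and 48 h as 100% growth reduction versus a drug-free control for polyenes and azoles. MEC was used for caspofungin. Tests were run in duplicate and repeated twice.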

Candida tropicalis [3] = assay: Antifungal activity against Candida tropicalis by EUCAST method; format: functional; in short: as §1
Aspergillus flavus [4] = assay: Antifungal activity against Aspergillus flavus by EUCAST method; format: functional
[5] = Antifungal activity against Cryptococcus neoformans var. neoformans by EUCAST method; format: functional; conditions: Cryptococcus deneoformans
In short: (§3)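 EUCAST yeast microdilution, modified for nonfermentative yeasts: plates were sealed and agitated at 350 rpm and 30°C for 48 h.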

Rhizopus = assay: Antifungal activity against Rhizopus species; format: functional; in short: as §2
Cunninghamella [6] = assay: Antifungal activity against Cunninghamella species; format: functional
Absidia [7] = assay: Antifungal activity against Absidia species by EUCAST method; format: functional; conditions: read-out: MEC
Penicillium sp. = assay: Antifungal activity against Penicillium species; format: functional
Aspergillus flavus [8] = assay: Antifungal activity against Aspergillus flavus; format: functional
Trichosporon asahii = assay: Antifungal activity against Trichosporon asahii by EUCAST method; format: functional
In short: (§4)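 Nonfermentative yeasts were tested by the EUCAST microdilution recommendations with one change: plates were sealed and agitated at 350 rpm and 30°C for 48 h.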

Pichia kudriavzevii [9] = assay: Antifungal activity against Candida krusei by EUCAST method; format: functional; in short: as §1
Pichia kudriavzevii [10] = assay: Antifungal activity against Candida krusei; format: functional
In short: (§5)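 EUCAST broth microdilution for yeasts in flat-bottom plates, RPMI 1640 with 2% glucose, inoculum 0.5 × 105 to 2.5 × 10^5 CFU/ml. […] MFC is the lowest concentration giving 99% killing.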

Fusarium oxysporum = assay: Antifungal activity against Fusarium oxysporum; format: functional
Mucor hiemalis [11] = assay: Antifungal activity against Mucor hiemalis; format: functional
Mucor hiemalis [12] = assay: Antifungal activity against Mucor hiemalis by EUCAST method; format: functional; conditions: read-out: MEC
[13] = Antifungal activity against Cryptococcus neoformans var. neoformans; format: functional; conditions: Cryptococcus deneoformans; in short: as §3
Rhizopus arrhizus = assay: Antifungal activity against Rhizopus oryzae by EUCAST method; format: functional; conditions: read-out: MEC; in short: as §2
Candida parapsilosis = assay: Antifungal activity against Candida parapsilosis; format: functional; conditions: Lodderomyces parapsilosis; in short: as §1
Mucor = assay: Antifungal activity against Mucor species by EUCAST method; format: functional; conditions: read-out: MEC
Clavispora lusitaniae [14] = assay: Antifungal activity against Candida lusitaniae by EUCAST method; format: functional; in short: as §1
Cunninghamella [15] = assay: Antifungal activity against Cunninghamella species by EUCAST method; format: functional; conditions: read-out: MEC
Candida tropicalis [16] = assay: Antifungal activity against Candida tropicalis; format: functional; in short: as §1
Trichosporon inkin = assay: Antifungal activity against Trichosporon inkin; format: functional; in short: as §4
Aspergillus niger [17] = assay: Antifungal activity against Aspergillus niger by EUCAST method; format: functional
Nakaseomyces glabratus [18] = assay: Antifungal activity against Candida glabrata by EUCAST method; format: functional; in short: as §1
Clavispora lusitaniae [19] = assay: Antifungal activity against Candida lusitaniae; format: functional; in short: as §1
Aspergillus fumigatus = assay: Antifungal activity against Aspergillus fumigatus; format: functional
Cryptococcus gattii = assay: Antifungal activity against Cryptococcus neoformans var. gattii; format: functional, Cryptococcus bacillisporus; in short: as §3
Talaromyces marneffei = assay: Antifungal activity against Penicillium marneffei by EUCAST method; format: functional; conditions: read-out: MEC
Saccharomyces cerevisiae [20] = assay: Antifungal activity against Saccharomyces cerevisiae; format: functional
In short: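 Broth microdilution following EUCAST for fermentative yeasts, in flat-bottom plates with RPMI 1640 plus 2% glucose. Inoculum was 0.5 × 10^5 to 2.5 × 10^5 CFU/ml. End points were read spectrophotometrically at 24 h: ≥90% growth reduction versus a drug-free control for amphotericin B, and 50% OD reduction for azoles and caspofungin. MFC was the lowest concentration giving 99% killing.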

Aspergillus niger [21] = assay: Antifungal activity against Aspergillus niger; format: functional
Geotrichum candidum = assay: Antifungal activity against Geotrichum candidum; format: functional
Saccharomyces cerevisiae [22] = assay: Antifungal activity against Saccharomyces cerevisiae by EUCAST method; format: functional; in short: as §5
Curvularia australiensis = assay: Antifungal activity against Bipolaris australiensis; format: functional
In short: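 Dematiaceous fungi were tested by the EUCAST spore-forming mold reference procedure: flat-bottom microdilution plates, RPMI 1640 plus 2% glucose, inoculum 2 × 105 to 5 × 10^5 CFU/ml. Endpoints were read visually at 24 and 48 h. Polyenes and azoles: 100% growth reduction vs drug-free control. CPF: minimum effective concentration. Run in duplicate and repeated twice.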

## CC[C@H](C)C[C@H](C)CCCCCCCCC(=O)N[C@H]1C[C@@H](O)[C@@H](NCCN)NC(=O)[C@@H]2[C@@H](O)CCN2C(=O)[C@H]([C@H](O)CCN)NC(=O)[C@H]([C@H](O)[C@@H](O)c2ccc(O)cc2)NC(=O)[C@@H]2C[C@@H](O)CN2C(=O)[C@H]([C@@H](C)O)NC1=O [CASPOFUNGIN]
Nakaseomyces glabratus [1]
  MFC: 0.15 µg/mL (≈ 0.137 µM)
Absidia [2]
  MFC: > 8 µg/mL
Sporothrix schenckii
  minimal effective concentration: > 8 µg/mL
Candida tropicalis [3]
  MIC: 0.34 µg/mL (≈ 0.311 µM)
Aspergillus flavus [4]
  MIC: 0.28 µg/mL (≈ 0.256 µM)
Aspergillus flavus [4]; read-out: MEC
  minimal effective concentration: 0.25 µg/mL
[5]
  MIC: 2.04 µg/mL (≈ 1.87 µM)
Rhizopus
  MFC: > 8 µg/mL
Cunninghamella [6]
  MFC: > 8 µg/mL
Absidia [7]
  minimal effective concentration: > 8 µg/mL
Penicillium sp.
  MFC: > 8 µg/mL
Aspergillus flavus [8]
  MFC: > 8 µg/mL
Trichosporon asahii
  MIC: 4 µg/mL (≈ 3.66 µM)
Pichia kudriavzevii [9]
  MIC: 0.58 µg/mL (≈ 0.53 µM)
Pichia kudriavzevii [10]
  MFC: 2 µg/mL (≈ 1.83 µM)
Fusarium oxysporum
  MFC: > 8 µg/mL
Mucor hiemalis [11]
  MFC: > 8 µg/mL
Mucor hiemalis [12]
  minimal effective concentration: > 8 µg/mL
[13]
  MFC: > 8 µg/mL
Rhizopus arrhizus
  minimal effective concentration: > 8 µg/mL
Candida parapsilosis
  MFC: 0.25 µg/mL (≈ 0.229 µM)
Mucor
  minimal effective concentration: > 8 µg/mL
Clavispora lusitaniae [14]
  MIC: 0.32 µg/mL (≈ 0.293 µM)
Cunninghamella [15]
  minimal effective concentration: > 8 µg/mL
Candida tropicalis [16]
  MFC: 0.5 µg/mL (≈ 0.457 µM)
Trichosporon inkin
  MFC: > 8 µg/mL
Aspergillus niger [17]
  MIC: 0.36 µg/mL (≈ 0.329 µM)
Aspergillus niger [17]; read-out: MEC
  minimal effective concentration: 0.25 µg/mL
Nakaseomyces glabratus [18]
  MIC: 0.32 µg/mL (≈ 0.293 µM)
Clavispora lusitaniae [19]
  MFC: 4 µg/mL (≈ 3.66 µM)
Aspergillus fumigatus
  MFC: > 8 µg/mL
Cryptococcus gattii
  MFC: > 8 µg/mL
Talaromyces marneffei
  minimal effective concentration: > 8 µg/mL
Saccharomyces cerevisiae [20]
  MFC: 4 µg/mL (≈ 3.66 µM)
Aspergillus niger [21]
  MFC: > 8 µg/mL
Geotrichum candidum
  MFC: > 8 µg/mL
Saccharomyces cerevisiae [22]
  MIC: 1.3 µg/mL (≈ 1.19 µM)
Curvularia australiensis
  MFC: > 8 µg/mL
